Screening results as filed in PubChem BioAssay.
NadD inh: inhibitors of Staphylococcus aureus NadD | 360,000 compounds, 0.78% hits | inhibition, % at 20 µM | purified NadD enzyme, colorimetric absorbance read-out; in the data active means inhibition above about 26%
Rpn11 block: inhibitors of human proteasome Rpn11. 360,000 compounds, 0.59% hits. AID 588493. O00487. human 26S proteasome, Ub4-pepOG fluorescence polarization; 20S core pre-blocked with epoxomicin. inhibition, % at 20 µM;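 active means inhibition at 20 µM, scaled to each plate's controls, above about 33%, limit read from the data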
XiGFP reactiv: X-chromosome reactivation activator; XiGFP mouse fibroblasts, % GFP-positive cells imaging, 3 d; cells co-treated with 5-aza-dC sensitizer; scaled so ellipticine positive control = 100%; activation, % at 7.58 µM; AID 743238; 360,000 compounds, 0.055% hits;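 active means mean normalized replicate activation at least 10% and every replicate at or above 10%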;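 further: 0% = median of on-plate neutral control wells and 100% = ellipticine 6 µM median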
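Material: SV40-immortalized XiGFP fibroblast cells, line 68-5-11 | Buffer or medium: DMEM containing 5-aza-dC | Dosing: One concentration, pinned | Times: 3 d treatment, 15 min room-temperature fixation | Controls: Ellipticine 6 µM positive control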
Rin1 Abl inh: human Rin1-Abl interaction inhibition | P00519+Q13671 | TR-FRET Rin1/Abl binding, biochemical | inhibition, % at 7.35 µM | 360,000 compounds, 0.4% hits | AID 588664; in the data active means inhibition above about 5%, passing the limit was not always enough
ABHD5 PLIN5 PPI: inhibitors of human ABHD5-perilipin-5 interaction; Q00G26+Q8WTS1; Split G. princeps luciferase complementation, luminescence, 4 h; inhibition, % at 4 µM; 360,000 compounds, 0.78% hits;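 active means inhibition above the mean inhibition across every tested compound plus 3 SD, cut at about 22% in these data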;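 further: 0% = DMSO only wells and the 100% control is not disclosed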
Target sequence (Q00G26 whole entry, looked up): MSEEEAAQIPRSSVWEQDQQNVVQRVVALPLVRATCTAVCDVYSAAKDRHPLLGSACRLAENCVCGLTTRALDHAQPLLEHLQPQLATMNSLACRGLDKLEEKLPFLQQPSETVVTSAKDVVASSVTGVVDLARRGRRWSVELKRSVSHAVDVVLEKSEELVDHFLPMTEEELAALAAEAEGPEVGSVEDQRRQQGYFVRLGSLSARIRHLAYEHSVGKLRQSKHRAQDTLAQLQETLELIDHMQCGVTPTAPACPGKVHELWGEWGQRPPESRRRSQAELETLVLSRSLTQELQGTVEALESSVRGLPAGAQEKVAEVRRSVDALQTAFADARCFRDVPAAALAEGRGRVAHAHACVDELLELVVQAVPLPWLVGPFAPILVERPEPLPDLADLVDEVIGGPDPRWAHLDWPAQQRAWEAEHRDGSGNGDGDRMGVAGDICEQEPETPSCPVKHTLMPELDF
Target sequence (Q8WTS1 whole entry, looked up): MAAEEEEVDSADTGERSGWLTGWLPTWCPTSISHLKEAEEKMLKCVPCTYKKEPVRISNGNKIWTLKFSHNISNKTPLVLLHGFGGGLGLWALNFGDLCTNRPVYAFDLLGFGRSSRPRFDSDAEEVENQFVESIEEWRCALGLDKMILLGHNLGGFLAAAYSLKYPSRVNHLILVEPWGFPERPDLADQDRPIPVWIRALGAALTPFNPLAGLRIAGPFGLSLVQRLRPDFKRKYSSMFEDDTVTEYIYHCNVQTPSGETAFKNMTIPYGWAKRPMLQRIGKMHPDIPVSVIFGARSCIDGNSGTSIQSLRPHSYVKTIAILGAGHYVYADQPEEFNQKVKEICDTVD
ABHD5-PLIN5 conf: ABHD5-PLIN5 interaction inhibition, confirmed; shares compounds with ABHD5 PLIN5 PPI; inhibition, % at 4 µM; biochemical ABHD5-PLIN5 interaction, luminescence; 2,200 compounds, 67% hits; in the data active means inhibition above about 23%;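 further: 0% = DMSO vehicle wells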
HNF4 counter: HNF4 split-luciferase signal hit, counter-screen | HNF4 dimerization, luminescence, biochemical | inhibition, % at 4 µM | shares compounds with ABHD5 PLIN5 PPI | 2,200 compounds, 77% hits;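 active means mean inhibition across replicate wells exceeding the computed hit threshold, cut at about 13% in these data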;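 further: light from luciferase halves that rejoin when HNF4 fusion proteins dimerize; 0% = DMSO only wells and the 100% control is not given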
* = called active by the depositor; . = no result shown; ! = not active in a repeat. Hits are enriched below; roughly 1.9% of the tested compounds scored in any of these assays.

SMILES	NadD inh	Rpn11 block	XiGFP reactiv	Rin1 Abl inh	ABHD5 PLIN5 PPI	ABHD5-PLIN5 conf	HNF4 counter
CCNC(=O)C[C@@H]1CC[C@@H]2[C@@H](COc3ccc(NC(=O)c4cccs4)cc3C(=O)N2C)O1	.	.	0	.	.	.	.
CCCCCCCCn1ccc(=N)cc1	-1	-3	0	2	5	.	.
O=C(Nc1ccccc1)c1ccc2nc(-c3ccco3)c(-c3ccco3)nc2c1	23	2	.	5	30*	49*	32*
Cn1cnc([N+](=O)[O-])c1S(=O)(=O)Oc1ccccc1	1	-6	4	3	62*	75*	95*
Cc1ccc(OCC(=O)N2N=C(c3ccc(Cl)cc3)CC2c2ccco2)c([N+](=O)[O-])n1 (stereo unspecified)	7	6	0	3	24*	7	14*
O=C(O)c1ccc(NC2=C(Cl)C(=O)c3ccccc3C2=O)cc1	-5	-8	0	-2	3	.	.
O=C1C=C(NC2=CC3OC(c4ccccc4)OCC3OC2=O)CCC1 (stereo unspecified)	-1	-2	0	-3	26*	87*	95*
COc1ccc(OCC(=O)Nc2ccc(N3CCCCC3)cc2)cc1	-7	3	0	1	-1	.	.
CN(C)CCCN(C(=O)CCSc1ccccc1)c1nc2cc3c(cc2s1)OCO3	-2	-3	0	-3	27*	15	19*
CC(CCc1ccco1)NC(=O)CCc1nnc2ccc(NCc3ccccc3Cl)nn12 (stereo unspecified)	2	5	0	1	43*	40*	.
COc1nc(=O)n(C2C=CC(=O)O2)cc1F (stereo unspecified)	-6	-14	1	-3	41*	52*	34*
CCN(CC)Cc1cc(Nc2c3ccccc3nc3c4ccccc4n(C)c23)cc(CN(CC)CC)c1O	-2	3	0	-14	27*	44*	29*
CN(C)CCC1(C2=CCCC2)CC/C(=C/c2ccc(Cl)cc2)C1=O (stereo unspecified)	-4	2	0	1	32*	39*	21*
CO[C@@H]1CN(C)C(=O)c2cc(NC(=O)CC(F)(F)F)ccc2OC[C@@H](C)N(S(=O)(=O)c2cn(C)cn2)C[C@H]1C	.	.	0	.	.	.	.
CCOc1ccc(/C=C/[N+](=O)[O-])c2ccccc12	11	10	.	5	79*	103*	108*
CCC(C)NC(=O)c1cc2c(=O)n3ccccc3nc2s1 (stereo unspecified)	-3	5	0	-5	-1	.	.
COc1ccc2c3c([nH]c2c1)[C@@H](CO)N(C(=O)Nc1ccccc1F)CC31CCN(C(=O)C2CC2)CC1	.	.	0	.	.	.	.
CN1[C@H](C(=O)NCCCN2CCOCC2)[C@@H](CO)[C@@H]2Cn3c(ccc(/C=C/c4ccccc4)c3=O)[C@@H]21	.	.	0	.	.	.	.
COC(=O)C1C(=O)C=C(Nc2ccc(F)cc2F)CC1c1ccc(OC)cc1 (stereo unspecified)	-2	6	0	0	1	.	.
CN(C)CCCN(C(=O)CCS(=O)(=O)c1ccccc1)c1nc2cc3c(cc2s1)OCO3	-6	4	5	2	26*	18	49*
COc1ccc(/C=C2\CC/C(=C\c3ccc(OC)c(OC)c3)C2=O)cc1OC	-7	-8	0	-3	31*	58*	44*
C=C[C@]1(C)C[C@@H](OC(=O)CSCCN(CC)CC)[C@]2(C)C(C)CC[C@]3(CCC(=O)[C@H]32)[C@@H](C)[C@@H]1O (stereo partly specified)	-6	-5	0	-1	23*!	33*	1
CCCN1[C@@H]2c3ccc(-c4ccccc4)c(=O)n3C[C@@H]2[C@@H](CO)[C@@H]1C(=O)OC	.	.	0	.	.	.	.
CCOC(=O)CSc1nsc(SCC(=O)OCC)c1C#N	-2	-2	.	0	2	.	.
Cc1ccc(-n2nc3c(N4CCC(C(=O)NCCc5ccccc5C)CC4)nnc(C)c3c2C)cc1	4	22	.	3	3	.	.
SMILES	NadD inh	Rpn11 block	XiGFP reactiv	Rin1 Abl inh	ABHD5 PLIN5 PPI	ABHD5-PLIN5 conf	HNF4 counter
COc1ccc(C(=O)NCCNc2nc3ccc(C)cc3cc2C#N)cc1OC	7	8	0	1	86*	-1	13*
C[C@@H]1CCCCO[C@H](CN(C)C(=O)C2CCCCC2)[C@H](C)CN([C@@H](C)CO)C(=O)c2cc(NC(=O)CCC(F)(F)F)ccc2O1	.	.	0	.	.	.	.
C[C@@H]1CN([C@H](C)CO)C(=O)CCCn2cc(nn2)CO[C@@H]1CN(C)Cc1ccc(C(F)(F)F)cc1	.	.	0	.	.	.	.
O=C(C1CCCC1)N1CC(=O)N2[C@H](CO)[C@@H](c3ccc(C#Cc4cccc(F)c4)cc3)[C@@H]2C1	.	.	0	.	.	.	.
CCc1ccc(/C=C/C(=O)c2cc(Br)ccc(=O)c2O)cc1	2	0	.	5	30*	61*	46*
C[C@@H]1CN([C@H](C)CO)C(=O)c2cc(NS(C)(=O)=O)ccc2O[C@H]1CN(C)CC1CCCCC1	.	.	-1	.	.	.	.
Cc1ccc(/C=C/C(=O)N2CCN(S(=O)(=O)c3ccc(C)c(C)c3)CC2)o1	10	14	0	-2	44*	43*	62*
CC(=O)Oc1c(Cl)c(N2CCOCC2)c(OC(C)=O)c2ccccc12	-6	0	.	-1	36*	79*	8
COc1ccc2c3c([nH]c2c1)[C@@H](CO)N(C(=O)c1ccccc1)CC31CCN(C)CC1	.	.	1	.	.	.	.
O=C(C=Cc1cccnc1)c1ccccc1	0	-2	1	4	74*	84*	81*
Cc1cc(C)c(C(=O)/C=C/c2ccc3c(c2)OCO3)c(=O)[nH]1	4	15	0	-1	2	.	.
O=C(COC(=O)C1CC1)NCCNC(=O)COC(=O)C1CC1	3	-1	0	0	86*	5	1
COc1ccc(CN2CC3(CCN(Cc4ccccn4)CC3)c3c(n(C)c4cc(OC)ccc34)[C@@H]2CO)cc1	.	.	1	.	.	.	.
COc1cccc(/C=C/C(=O)c2ccc(NS(=O)(=O)c3ccc(C)cc3)cc2)c1	-6	10	0	0	32*	80*	61*
CCN1CCN(c2ccc(NC(=O)c3ccc(Br)o3)cc2)CC1	-8	-1	0	1	-1	.	.
CN1CCN(C(=O)C[C@@H]2CC[C@H](NC(=O)Cc3ccccn3)[C@@H](CO)O2)CC1	.	.	0	.	.	.	.
O=C(O)Cc1sc(N/N=C\c2ccncc2)nc1-c1ccccc1	4	.	0	-3	24*	15	45*
CO[C@@H]1CN(C)C(=O)c2ccc(NS(=O)(=O)c3ccccc3)cc2OC[C@@H](C)N(Cc2cccnc2)C[C@@H]1C	.	.	0	.	.	.	.
